Results from ChEMBL document CHEMBL3616369, “N-O-Isopropyl Sulfonamido-Based Hydroxamates as Matrix Metalloproteinase Inhibitors: Hit Selection and in Vivo Antiangiogenic Activity” (J Med Chem, 2015).
pIC50: −log10 of the molar value. Active and inactive are the calls of the source. No cut-off for these calls is given here.

Columns and labels:
[1] = target: T1, Interstitial collagenase (Homo sapiens, UniProt P03956); assay: Inhibition of recombinant human activated-MMP1 using Mca-Lys-Pro-Leu-Gly-Leu-Dap(Dnp)-Ala-Arg-NH2 as fluorogenic substrate incubated for 4 hrs followed by substrate addition measured every 10 secs for 20 mins by fluorometric assay
T1 sequence (P03956 whole entry): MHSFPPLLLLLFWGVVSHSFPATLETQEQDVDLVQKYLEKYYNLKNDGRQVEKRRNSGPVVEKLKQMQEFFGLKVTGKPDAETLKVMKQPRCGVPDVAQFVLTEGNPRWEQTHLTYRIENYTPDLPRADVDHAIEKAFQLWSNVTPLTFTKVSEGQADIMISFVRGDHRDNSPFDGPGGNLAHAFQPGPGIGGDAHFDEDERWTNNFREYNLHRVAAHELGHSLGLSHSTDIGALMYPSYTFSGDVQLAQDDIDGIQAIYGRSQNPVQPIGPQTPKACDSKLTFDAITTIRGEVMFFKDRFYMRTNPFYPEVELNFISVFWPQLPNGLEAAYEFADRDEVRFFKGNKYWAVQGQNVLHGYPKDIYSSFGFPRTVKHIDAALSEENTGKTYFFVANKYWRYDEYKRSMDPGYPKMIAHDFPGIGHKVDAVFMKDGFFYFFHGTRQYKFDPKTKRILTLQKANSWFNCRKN
Procedure, shortened: (§1)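 Recombinant human MMPs. Pro-forms activated with APMA: MMP-2 2 mM 1 h, MMP-9 1 mM 1 h, MMP-1 2 mM 2 h, MMP-13 1 mM 35 min, all 37 °C. MMP-3 activated with trypsin 4.4 µg/mL 30 min, then soybean trypsin inhibitor. Final enzyme 0.5 (MMP-2), 1.3 (MMP-9), 1.0 (MMP-14cd), 2.0 (MMP-1), 0.66 (MMP-13), 5 nM (MMP-3). Preincubated with inhibitor 4 h at 25 °C in Tris 50 mM pH 7.5, NaCl 150 mM, CaCl2 10 mM, Brij 35 0.05%, DMSO 1%. Substrate 2 µM final; fluorescence (ex 325/em 395 nm) every 10 s for 20 min. IC50 from vi/vo = 1/(1+[I]/IC50).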

[2] = target: Stromelysin-1 (Homo sapiens, UniProt P08254); assay: Inhibition of recombinant human activated-MMP3 using Mca-Lys-Pro-Leu-Gly-Leu-Dap(Dnp)-Ala-Arg-NH2 as fluorogenic substrate incubated for 4 hrs followed by substrate addition measured every 10 secs for 20 mins by fluorometric assay; procedure, shortened: as §1
Stromelysin-1, sequence (P08254 whole entry): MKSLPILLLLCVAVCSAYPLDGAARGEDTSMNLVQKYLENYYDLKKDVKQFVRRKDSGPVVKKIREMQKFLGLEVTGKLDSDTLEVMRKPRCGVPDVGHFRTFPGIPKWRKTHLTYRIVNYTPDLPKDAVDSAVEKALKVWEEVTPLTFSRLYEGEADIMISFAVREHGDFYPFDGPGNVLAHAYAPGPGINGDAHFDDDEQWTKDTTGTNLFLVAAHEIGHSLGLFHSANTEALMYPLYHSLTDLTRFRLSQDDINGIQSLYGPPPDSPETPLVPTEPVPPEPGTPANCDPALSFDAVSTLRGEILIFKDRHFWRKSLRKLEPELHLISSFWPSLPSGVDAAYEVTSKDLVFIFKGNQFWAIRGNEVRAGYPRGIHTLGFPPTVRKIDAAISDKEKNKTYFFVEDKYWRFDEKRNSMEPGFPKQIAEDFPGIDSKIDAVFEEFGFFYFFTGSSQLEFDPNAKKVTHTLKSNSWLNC

[3] = target: T2, Matrix metalloproteinase-9 (Homo sapiens, UniProt P14780); assay: Inhibition of recombinant human activated-MMP9 using Mca-Lys-Pro-Leu-Gly-Leu-Dap(Dnp)-Ala-Arg-NH2 as fluorogenic substrate incubated for 4 hrs followed by substrate addition measured every 10 secs for 20 mins by fluorometric assay; procedure, shortened: as §1
T2 sequence (P14780 whole entry): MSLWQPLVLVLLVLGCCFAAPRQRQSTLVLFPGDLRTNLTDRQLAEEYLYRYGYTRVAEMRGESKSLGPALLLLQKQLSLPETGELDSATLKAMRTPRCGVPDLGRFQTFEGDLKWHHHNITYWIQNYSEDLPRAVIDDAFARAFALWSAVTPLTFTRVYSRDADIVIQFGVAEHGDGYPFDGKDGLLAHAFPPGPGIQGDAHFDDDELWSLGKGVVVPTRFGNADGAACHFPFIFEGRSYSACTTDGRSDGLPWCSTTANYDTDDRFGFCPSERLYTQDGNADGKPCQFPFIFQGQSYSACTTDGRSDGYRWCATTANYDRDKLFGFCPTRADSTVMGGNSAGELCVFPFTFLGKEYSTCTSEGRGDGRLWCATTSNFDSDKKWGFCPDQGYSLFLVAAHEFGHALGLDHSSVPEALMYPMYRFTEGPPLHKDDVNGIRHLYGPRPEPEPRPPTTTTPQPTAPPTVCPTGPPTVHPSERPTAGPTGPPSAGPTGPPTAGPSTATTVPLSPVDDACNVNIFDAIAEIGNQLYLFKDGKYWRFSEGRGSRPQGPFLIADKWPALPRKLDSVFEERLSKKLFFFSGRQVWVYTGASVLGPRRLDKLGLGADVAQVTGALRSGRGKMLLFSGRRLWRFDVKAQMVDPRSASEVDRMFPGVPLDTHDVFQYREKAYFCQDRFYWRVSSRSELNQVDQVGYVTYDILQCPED

[4] = tested on: HUVEC; assay: Inhibition of cell migration in human HUVEC at 0.001 to 10 uM after 6 hrs using modified Boyden chambers; format: functional, cell-based
Procedure, shortened: (§2)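 Modified Boyden chamber. HUVEC (5x10^4), PBS-washed, in serum-free medium with or without inhibitor in upper compartment; 10% FBS or serum-free medium below. 8 µm polycarbonate filters coated with collagen 50 µg/mL (migration, 6 h) or matrigel 1 mg/mL (invasion, overnight). Cells on lower surface ethanol-fixed, stained, counted blind in eight fields. Three experiments in duplicate; one-way ANOVA.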

[5] = tested on: HUVEC; assay: Inhibition of cell migration in human HUVEC after 6 hrs using modified Boyden chambers; format: functional, cell-based; procedure, shortened: as §2
[6] = tested on: HUVEC; assay: Inhibition of FBS-induced cell invasion in human HUVEC after overnight incubation using modified Boyden chambers; format: functional, cell-based; procedure, shortened: as §2
[7] = tested on: HUVEC; assay: Inhibition of FBS-induced cell invasion in human HUVEC at 0.001 uM after overnight incubation using modified Boyden chambers; format: functional, cell-based; procedure, shortened: as §2
[8] = tested on: HUVEC; assay: Inhibition of FBS-induced cell morphogenesis in human HUVEC after 6 hrs by matrigel assay; format: functional, cell-based
Procedure, shortened: (§3)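 Matrigel (10 mg/mL) polymerized 1 h at 37 °C. HUVEC (50x10^4/well) in complete medium with 10% FBS, with or without inhibitor at various concentrations, layered on top. After 6 h, capillary-like organization imaged by inverted microscope; mesh number counted as tubulogenic efficiency.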

[9] = tested on: HUVEC; assay: Inhibition of FBS-induced capillary-like network organization in human HUVEC at 0.001 to 10 uM after 6 hrs by matrigel assay; format: functional, cell-based; procedure, shortened: as §3
[10] = tested on: HUVEC; assay: Inhibition of FBS-induced network efficiency of human HUVEC assessed as reduction of number of meshes at 0.001 to 10 uM after 6 hrs by matrigel assay; format: functional, cell-based; procedure, shortened: as §3
[11] = tested on: HUVEC; assay: Inhibition of PMA-stimulated MMP2 mRNA expression in human HUVEC after 24 hrs by QT-PCR analysis; format: functional, cell-based
Procedure, shortened: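 HUVEC starved, PMA pre-treated (30 nM, 3 h), then exposed to inhibitor for 24 h before RNA extraction. Real-time PCR with SYBR Green, 45 cycles (95 °C 10 s, 60 °C 15 s, 72 °C 15 s), with melting-curve check.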

[12] = tested on: HUVEC; assay: Inhibition of PMA-stimulated MMP2 protein expression in human HUVEC after 24 hrs by Western blot analysis relative to control; format: functional
Procedure, shortened: (§4)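 HUVEC (2x10^6) seeded, attached one day, starved 6 h in serum-free medium with 2% BSA. Pre-treated 3 h with 30 nM PMA, then exposed to inhibitor (10 µM) or DMSO vehicle for 24 h. Conditioned media and cell proteins collected. Equal protein on 10% SDS-PAGE, PVDF blot, milk block, anti-MMP-2, MMP-9 and β-actin antibodies, HRP/ECL detection.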

[13] = target: T3, 72 kDa type IV collagenase (Homo sapiens, UniProt P08253); assay: Inhibition of MMP2 gelatinase activity in human HUVEC by gel zymography
Procedure, shortened: (§5)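 Gelatin zymography on 10% polyacrylamide gels with 0.1% gelatin and SDS, samples unheated. Gels renatured 30 min at room temperature. Either untreated-HUVEC conditioned medium run and gel lane slices developed overnight at 37 °C in developing buffer containing inhibitor, or medium from inhibitor-treated HUVEC developed overnight without inhibitor. Coomassie stained; bands quantified by densitometry.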
Target sequence in this assay (P08253 110-660 limits assumed): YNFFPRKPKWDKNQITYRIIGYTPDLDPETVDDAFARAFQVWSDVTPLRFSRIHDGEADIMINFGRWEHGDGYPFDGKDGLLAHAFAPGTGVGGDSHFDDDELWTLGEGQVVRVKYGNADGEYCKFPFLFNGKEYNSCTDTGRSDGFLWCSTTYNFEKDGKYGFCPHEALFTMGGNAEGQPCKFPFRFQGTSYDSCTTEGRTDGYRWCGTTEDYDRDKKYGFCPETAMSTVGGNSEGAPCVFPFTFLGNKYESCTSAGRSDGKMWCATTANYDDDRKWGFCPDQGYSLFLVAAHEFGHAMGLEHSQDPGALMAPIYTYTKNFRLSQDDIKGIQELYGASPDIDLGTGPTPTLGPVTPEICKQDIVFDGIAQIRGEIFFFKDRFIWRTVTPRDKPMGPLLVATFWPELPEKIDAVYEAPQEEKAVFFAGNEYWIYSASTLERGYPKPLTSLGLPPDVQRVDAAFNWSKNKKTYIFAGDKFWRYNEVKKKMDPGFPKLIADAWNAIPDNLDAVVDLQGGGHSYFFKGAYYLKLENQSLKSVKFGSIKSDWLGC

[14] = target: T2, Matrix metalloproteinase-9; assay: Inhibition of MMP9 gelatinase activity in human HUVEC by gel zymography; procedure, shortened: as §5
[15] = target: T3, 72 kDa type IV collagenase; assay: Inhibition of MMP2 gelatinase activity in human HUVEC at 0.001 uM by gel zymography; procedure, shortened: as §5
Target sequence in this assay (P08253 110-660 limits assumed): as above

[16] = target: T2, Matrix metalloproteinase-9; assay: Inhibition of MMP9 gelatinase activity in human HUVEC at 0.001 uM by gel zymography; procedure, shortened: as §5
[17] = target: T3, 72 kDa type IV collagenase; assay: Inhibition of MMP2 in HUVEC assessed as suppression of protein release at 10 uM after 24 hrs by Western blot analysis; procedure, shortened: as §4
Target sequence in this assay (P08253 110-660 limits assumed): as above

[18] = target: T2, Matrix metalloproteinase-9; assay: Inhibition of MMP9 in HUVEC assessed as suppression of protein release at 10 uM after 24 hrs by Western blot analysis; procedure, shortened: as §4
[19] = target: T3, 72 kDa type IV collagenase; assay: Inhibition of MMP2 in HUVEC assessed as suppression of protein production at 10 uM after 24 hrs by Western blot analysis; procedure, shortened: as §4
Target sequence in this assay (P08253 110-660 limits assumed): as above

[20] = target: T2, Matrix metalloproteinase-9; assay: Inhibition of MMP9 in HUVEC assessed as suppression of protein production at 10 uM after 24 hrs by Western blot analysis; procedure, shortened: as §4
[21] = tested on: HUVEC; assay: Cytotoxicity against human HUVEC assessed as reduction of cell growth at 0.001 to 10 uM after 24 to 96 hrs by MTT assay; format: cell-based; conditions: in the assay text read “0.01 to 10 uM” for “0.001 to 10 uM”
Procedure, shortened: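 HUVEC (passages 3–6) seeded at 1000/well in complete medium. After adhesion, fresh medium with or without inhibitor, 10 nM–10 µM. Incubated 24, 48, 72 and 96 h; MTT absorbance read at 570 nm.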

[22] = Induction of apoptosis in human HUVEC assessed as cell viability at 0.001 to 10 uM after 18 hrs using Annexin-V and 7-amino-actinomycin-D staining by flow fluorocytometry analysis; format: cell-based; conditions: HUVEC cells, read-out: Activity
Procedure, shortened: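 HUVEC (1x10^5) plated in six-well plates, adhered overnight. Treated in growth medium with inhibitor (10 nM–10 µM) or hydrogen peroxide (100–200 µM) overnight. Stained 15 min at room temperature in the dark with FITC-Annexin V and 7-AAD in HEPES/NaCl/CaCl2 binding buffer pH 7.4. Analysed by flow cytometry.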

[23] = tested on: Mus musculus; assay: Antiangiogenic activity in C57/BL6 mouse matrigel sponge assay model assessed as reduction of VEGF-A, TNFalpha and heparin-induced hemoglobin content at 0.1 to 10 uM, sc; format: functional, organism-based
Procedure, shortened: (§6)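 Matrigel (0.6 mL final) with VTH mix (VEGF-A 100 ng/mL, TNF-α 2 ng/mL, heparin 25 UI/mL), with or without inhibitor at 0.1-1-10 µM, injected s.c. into flanks of male C57/BL6 mice; some groups also given 0.1-1-10 µM i.p. at day 0; 8 mice/group. Plugs recovered after four days. Read-outs: hemoglobin by Drabkin reagent; collagenase IV digest, flow cytometry for CD31+ cells within CD45−CD3− gate. Mean ± SEM.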

[24] = tested on: Mus musculus; assay: Antiangiogenic activity in ip dosed C57/BL6 mouse matrigel sponge assay model assessed as reduction of VEGF-A, TNFalpha and heparin-induced number of CD45-/CD31+ cells after 4 days by flow cytometry; format: functional, organism-based; procedure, shortened: as §6
[25] = species: Mus musculus; assay: Antiangiogenic activity in C57/BL6 mouse matrigel sponge assay model assessed as reduction of VEGF-A, TNFalpha and heparin-induced number of CD45-/CD31+ cells treated in plugs by flow cytometry; format: functional, organism-based; procedure, shortened: as §6
[26] = target: T3, 72 kDa type IV collagenase; assay: Inhibition of recombinant human activated-MMP2 using Mca-Lys-Pro-Leu-Gly-Leu-Dap(Dnp)-Ala-Arg-NH2 as fluorogenic substrate incubated for 4 hrs followed by substrate addition measured every 10 secs for 20 mins by fluorometric assay; procedure, shortened: as §1
Target sequence in this assay (P08253 whole entry): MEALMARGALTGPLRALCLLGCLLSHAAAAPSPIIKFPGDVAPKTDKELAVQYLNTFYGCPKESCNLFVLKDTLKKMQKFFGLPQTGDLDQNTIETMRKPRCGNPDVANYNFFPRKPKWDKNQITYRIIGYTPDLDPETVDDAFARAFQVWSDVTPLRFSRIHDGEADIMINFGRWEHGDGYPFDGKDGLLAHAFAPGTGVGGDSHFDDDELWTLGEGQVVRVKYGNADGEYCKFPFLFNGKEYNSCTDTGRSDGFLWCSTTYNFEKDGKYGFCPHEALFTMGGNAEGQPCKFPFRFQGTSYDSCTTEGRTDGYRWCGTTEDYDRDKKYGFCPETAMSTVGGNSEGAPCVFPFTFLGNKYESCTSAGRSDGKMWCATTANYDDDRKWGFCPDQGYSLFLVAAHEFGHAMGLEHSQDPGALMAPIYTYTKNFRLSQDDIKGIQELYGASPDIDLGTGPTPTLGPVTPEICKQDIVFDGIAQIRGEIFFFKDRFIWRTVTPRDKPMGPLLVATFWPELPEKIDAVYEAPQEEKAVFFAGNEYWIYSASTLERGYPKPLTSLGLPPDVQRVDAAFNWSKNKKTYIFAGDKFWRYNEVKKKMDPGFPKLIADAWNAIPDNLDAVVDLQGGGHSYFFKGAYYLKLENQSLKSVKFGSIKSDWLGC

[27] = target: Collagenase 3 (Homo sapiens, UniProt P45452); assay: Inhibition of recombinant human activated-MMP13 using Mca-Lys-Pro-Leu-Gly-Leu-Dap(Dnp)-Ala-Arg-NH2 as fluorogenic substrate incubated for 4 hrs followed by substrate addition measured every 10 secs for 20 mins by fluorometric assay; procedure, shortened: as §1
[28] = target: Matrix metalloproteinase-14 (Homo sapiens, UniProt P50281); assay: Inhibition of recombinant human catalytic domain MMP14 using Mca-Lys-Pro-Leu-Gly-Leu-Dap(Dnp)-Ala-Arg-NH2 as fluorogenic substrate incubated for 4 hrs followed by substrate addition measured every 10 secs for 20 mins by fluorometric assay; procedure, shortened: as §1
[29] = target: T3, 72 kDa type IV collagenase; assay: Inhibition of MMP2 gelatinase activity in human HUVEC at 0.001 to 10 uM by gel zymography; procedure, shortened: as §5
Target sequence in this assay (P08253 110-660 limits assumed): as the sequence (P08253 110-660 limits assumed) above

[30] = target: T2, Matrix metalloproteinase-9; assay: Inhibition of MMP9 gelatinase activity in human HUVEC at 0.001 to 10 uM by gel zymography; procedure, shortened: as §5
[31] = tested on: HUVEC; assay: Inhibition of FBS-induced cell invasion in human HUVEC at 0.001 to10 uM after overnight incubation using modified Boyden chambers; format: functional, cell-based; procedure, shortened: as §2

Compound: COc1ccc(-c2ccc(S(=O)(=O)N(OC(C)C)[C@H](CCN3C(=O)c4ccccc4C3=O)C(=O)NO)cc2)cc1
- pIC50 [1]: 6.70
- pIC50 [2]: 6.98
- pIC50 [3]: 9.37
- inhibition [4]: Active
- inhibition [5]: Dose-dependent effect
- inhibition [6]: Dose-dependent effect
- inhibition [7]: Active
- inhibition [8]: Dose-dependent effect
- inhibition [9]: Active
- inhibition [10]: Active
- inhibition [11]: Active
- fold change (FC) [12]: 0.6
- inhibition [13]: Dose-dependent effect
- inhibition [14]: Dose-dependent effect
- inhibition [15]: Active
- inhibition [16]: Active
- inhibition [17]: Active
- inhibition [18]: Active
- inhibition [19]: Active
- inhibition [20]: Active
- Activity [21]: Non-toxic
- viability at 18 h, up to 10 µM [22]: 85%
- inhibition [23]: Active
- inhibition [24]: Dose-dependent effect
- inhibition [25]: Dose-dependent effect

Compound: CC(C)ON([C@H](CCNC(=O)c1ccccc1)C(=O)NO)S(=O)(=O)c1ccc(-c2ccccc2)cc1
- pIC50 [1]: 6.11
- pIC50 [26]: 8.82
- pIC50 [2]: 6.35
- pIC50 [3]: 8.05

Compound: CC(C)ON([C@H](CCNS(C)(=O)=O)C(=O)NO)S(=O)(=O)c1ccc(-c2ccccc2)cc1
- pIC50 [1]: 6.49
- pIC50 [26]: 9.00
- pIC50 [2]: 7.15
- pIC50 [3]: 8.07

Compound: CC(=O)NCC[C@H](C(=O)NO)N(OC(C)C)S(=O)(=O)c1ccccc1
- pIC50 [1]: 4.59
- pIC50 [26]: 6.23
- pIC50 [3]: 5.41
- pIC50 [27]: 5.74
- pIC50 [28]: 5.26
- inhibition [4]: inactive
- inhibition [9]: inactive
- inhibition [10]: inactive
- inhibition [11]: inactive
- fold change (FC) [12]: 0.9
- inhibition [29]: inactive
- inhibition [30]: inactive
- inhibition [31]: inactive

Compound: COc1ccc(-c2ccc(S(=O)(=O)N(OC(C)C)[C@H](CCNC(=O)Cc3ccccc3)C(=O)NO)cc2)cc1
- pIC50 [1]: 5.85
- pIC50 [2]: 7.44
- pIC50 [3]: 8.54
- pIC50 [28]: 7.60
